Structures are written as SMILES. The source made the active and inactive calls.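 How the source made its calls: active means recombination in E. coli crosses cut more than 4-fold against the solvent-only control; inactive means cut of 4-fold or less.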

The subject of the test is E. coli V66 Hfr conjugational recombination, colony counts. The test can be described thus: Hfr conjugational cross recombinant frequency reduction – V66 E. coli, colony formation, powder samples, 100 µM, counter-screen for AddAB inhibitor project, late-stage follow-up (AID 623919). The note with it: at 100 µM; hits give high values. The method, boiled down:
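repeats = duplicate experiments | material = E. coli V66 recipient with Hfr donor | read-out basis = fold reduction in recombinant frequency versus DMSO, viability-adjusted | times = 1 h compound exposure plus 30 min mating | buffer or medium = LB broth | controls = DMSO-only culture | compound dosing = single 100 µM dose | technique = differential plating colony counts | also added = Hfr donor, 1:10 donor-to-recipient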
Consider `CCn1cc(C(=O)O)c(=O)c2cnc(N3CCN(C(=S)NC(=O)c4cccc(C)c4)CC3)nc21`, for which the fold reduction of recombination is 1 (inactive).

For `CCn1cc(C(=O)O)c(=O)c2cnc(N3CCN(C(=S)NC(=O)c4ccco4)CC3)nc21`, the fold reduction of recombination is 1 (inactive).

As for `Cc1ccc(C(=O)Nc2sc3c(c2C#N)CCC3)o1`, the fold reduction of recombination was 2 (inactive).

`C=CCNC(=S)N1CCN(c2ncc3c(=O)c(C(=O)O)cn(CC)c3n2)CC1`: the fold reduction of recombination was 1.5 (inactive).

Turning to `CCn1cc(C(=O)O)c(=O)c2cnc(N3CCN(C(=S)Nc4ccc5c(c4)OCO5)CC3)nc21`, the fold reduction of recombination was 1 (inactive).

`O=C(NCc1cccnc1)c1ccc([N+](=O)[O-])o1`: the fold reduction of recombination was 18.5.

With `CCn1cc(C(=O)O)c(=O)c2cnc(N3CCN(C(=S)Nc4ccccc4)CC3)nc21`, the fold reduction of recombination was 1 (inactive).

`O=C(Nc1ccc(N2CCOCC2)cc1)c1ccc([N+](=O)[O-])o1`: the fold reduction of recombination was 2 (inactive).

`N#Cc1c(NC(=O)c2cnccn2)sc2c1CCCC2`: the fold reduction of recombination was 1 (inactive).

Consider `Cc1sc(NC(=O)c2ccc(Br)o2)c(C#N)c1C`, for which the fold reduction of recombination is 1.5 (inactive).

On to `CCn1cc(C(=O)O)c(=O)c2cnc(N3CCN(C(=S)NC(=O)c4ccccc4Cl)CC3)nc21`, for which the fold reduction of recombination is 2 (inactive).

`O=C(Nc1ncccn1)c1ccc([N+](=O)[O-])o1`: the fold reduction of recombination is 20.

With `Cc1ccc(C(=O)Nc2sc3c(c2C#N)CCCCC3)o1`, the fold reduction of recombination was 3 (inactive).

Turning to `CCn1cc(C(=O)O)c(=O)c2cnc(N3CCN(C(=S)NCc4ccccc4)CC3)nc21`, the fold reduction of recombination was 1 (inactive).

In the case of `N#Cc1c(NC(=O)c2ccc(-c3ccccc3[N+](=O)[O-])o2)sc2c1CCCC2`, the fold reduction of recombination is 1 (inactive).

For the compound `CCn1cc(C(=O)O)c(=O)c2cnc(N3CCN(C(=S)Nc4ccccc4F)CC3)nc21`, the fold reduction of recombination is 2 (inactive).

`CCn1cc(C(=O)O)c(=O)c2cnc(N3CCN(C(=S)Nc4ccccc4C)CC3)nc21`: the fold reduction of recombination was 1 (inactive).

In the case of `NC(=O)c1ccsc1NC(=O)COC(=O)c1ccc([N+](=O)[O-])o1`, the fold reduction of recombination was 1.6 (inactive).

`CC1CCc2c(sc(NC(=O)c3ccc([N+](=O)[O-])o3)c2C#N)C1` (stereo not drawn): the fold reduction of recombination is 2 (inactive).

Regarding `Cc1cccnc1NC(=O)c1ccc([N+](=O)[O-])o1`, the fold reduction of recombination is 3 (inactive).

For the compound `CCn1cc(C(=O)O)c(=O)c2cnc(N3CCN(C(=O)Nc4ccccc4)CC3)nc21`, the fold reduction of recombination was 1 (inactive).

As to `Cc1ccc2nc(/C(C#N)=C\c3ccc([N+](=O)[O-])o3)[nH]c2c1`, the fold reduction of recombination is 3 (inactive).

Regarding `N#Cc1c(NC(=O)c2ccc([N+](=O)[O-])o2)sc2c1CCC2`, the fold reduction of recombination is 3 (inactive).

Regarding `N#Cc1c(NC(=O)c2ccccc2C(=O)O)sc2c1CCCC2`, the fold reduction of recombination is 1 (inactive).

For the compound `N#Cc1c(NC(=O)c2ccc([N+](=O)[O-])o2)sc2c1CCCC2`, the fold reduction of recombination is 1 (inactive).

Take `CCn1cc(C(=O)O)c(=O)c2cnc(N3CCN(C(=S)Nc4ccccc4Cl)CC3)nc21`: the fold reduction of recombination was 1 (inactive).

As for `CC(=O)Nc1ccc2nc(NC(=O)c3ccc([N+](=O)[O-])o3)sc2c1`, the fold reduction of recombination was 2 (inactive).

For the compound `N#Cc1c(NC(=O)c2ccco2)sc2c1CCC2`, the fold reduction of recombination was 1 (inactive).

Consider `CC1CCc2c(sc(NC(=O)c3ccc([N+](=O)[O-])o3)c2N)C1` (stereo not drawn), for which the fold reduction of recombination was 2 (inactive).

Turning to `CCn1cc(C(=O)O)c(=O)c2cnc(N3CCN(C(=S)Nc4ccc5c(c4)OCCO5)CC3)nc21`, the fold reduction of recombination is 1 (inactive).

Consider `CCn1cc(C(=O)O)c(=O)c2cnc(N3CCNCC3)nc21`, for which the fold reduction of recombination was 50.

Consider `CCn1cc(C(=O)O)c(=O)c2cnc(N3CCN(C(=S)NC(=O)c4cccnc4)CC3)nc21`, for which the fold reduction of recombination is 1 (inactive).

`CCn1cc(C(=O)O)c(=O)c2cnc(N3CCN(C(=S)Nc4ccc(F)cc4)CC3)nc21`: the fold reduction of recombination is 1 (inactive).

`C=CCn1c(Sc2ncc([N+](=O)[O-])s2)n[nH]c1=O`: the fold reduction of recombination was 900.

Take `CC1(C)Cc2c(sc(NC(=O)c3ccco3)c2C#N)CO1`: the fold reduction of recombination was 2 (inactive).

Turning to `N#Cc1c(NC(=O)c2ccccc2)sc2c1CCC2`, the fold reduction of recombination was 1 (inactive).

For `Nc1c(NC(=O)c2ccc([N+](=O)[O-])o2)sc2c1CCCC2`, the fold reduction of recombination was 1 (inactive).

As to `N#Cc1c(NC(=O)c2cccc(F)c2)sc2c1CCCC2`, the fold reduction of recombination was 1 (inactive).

As to `CCn1cc(C(=O)O)c(=O)c2cnc(N3CCN(C(=S)NC)CC3)nc21`, the fold reduction of recombination is 1 (inactive).

On to `N#Cc1c(NC(=O)C2CC=CCC2C(=O)O)sc2c1CCC2` (stereo not drawn), for which the fold reduction of recombination was 1 (inactive).

On to `CCn1cc(C(=O)O)c(=O)c2cnc(N3CCN(C(=S)Nc4ccc(Cl)cc4)CC3)nc21`, for which the fold reduction of recombination is 1 (inactive).

Regarding `CCn1cc(C(=O)O)c(=O)c2cnc(N3CCN(C(=S)NC(C)c4ccccc4)CC3)nc21` (stereo not drawn), the fold reduction of recombination is 1.5 (inactive).

Regarding `CCn1cc(C(=O)O)c(=O)c2cnc(N3CCN(C(=S)NC4CC5CCC4C5)CC3)nc21` (stereo not drawn), the fold reduction of recombination is 1 (inactive).

For `CCn1cc(C(=O)O)c(=O)c2cnc(N3CCN(C(=S)Nc4cccc(C(F)(F)F)c4)CC3)nc21`, the fold reduction of recombination is 6.

As to `O=C(OCC(=O)c1cccs1)c1ccc([N+](=O)[O-])o1`, the fold reduction of recombination was 2.1 (inactive).

As to `CCn1cc(C(=O)O)c(=O)c2cnc(N3CCN(C(=S)Nc4ccccc4OC)CC3)nc21`, the fold reduction of recombination was 1.5 (inactive).

On to `CCn1cc(C(=O)O)c(=O)c2cc(F)c(N3CCN(C(=S)Nc4cccc(C(F)(F)F)c4)CC3)cc21`, for which the fold reduction of recombination is 350.

On to `O=C(Nc1cccc(NC(=O)c2ccccc2Cl)c1)c1ccc([N+](=O)[O-])o1`, for which the fold reduction of recombination is 2 (inactive).

(Values after PubChem BioAssay AID623919 (The Scripps Research Institute Molecular Screening Center, 2012).)
